Results from ChEMBL document CHEMBL1811844, “Design, synthesis, and biological evaluation of triazolo-pyrimidine derivatives as novel inhibitors of hepatitis B virus surface antigen (HBsAg) secretion” (J Med Chem, 2011).

Legend:
Mus musculus [1] = assay: Acute toxicity in CL57BL/6 mouse assessed as effect on serum creatinine level at 25 mg/kg, iv administered as single dose after 24 hrs; format: organism-based; parameters: dose 25 mg/kg, route intravenous; conditions: in vivo
How it was run: (§1)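 Female C57BL/6 mice, four per group, randomized, each given one tail-vein injection of a 2 mg/mL solution in 1:1 NMP:Solutol HS15 diluted with saline; a vehicle-only group served as control. Mice were watched for the first hour and sacrificed at 24 h with necropsy. Serum was collected and run on an automated chemistry and electrolyte analyser.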

Mus musculus [2] = assay: Toxicity in HBV infected transgenic 1.3.32 mouse assessed as change in serum amylase level at 7.9 to 25 mg/kg, po qd for 14 days; format: organism-based; parameters: dose 7.9-25 mg/kg, route oral; conditions: in vivo, 336 h
How it was run: (§2)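 HBV-transgenic mice (strain 1.3.32), 10 per group, randomised; oral gavage once daily for 14 days at 25 or 7.9 mg/kg in NMP:Solutol HS15/saline vehicle; vehicle-only group. Weighed before the first dose and after 3 days; observed one hour after each dose. Tail-vein blood taken before dosing, at day 7 and at day 14 necropsy, each 3 h post-dose, for serum chemistry.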

Mus musculus [3] = assay: Toxicity in HBV infected transgenic 1.3.32 mouse assessed as change in serum alkaline phosphatase level at 7.9 to 25 mg/kg, po qd for 14 days; format: organism-based; parameters: dose 7.9-25 mg/kg, route oral; conditions: in vivo, 336 h; how it was run: as §2
Hepatitis B virus [4] = assay: Antiviral activity against wild-type Hepatitis B virus infected in human HepG2 cells assessed as inhibition of HBsAg secretion by ELISA; format: functional, organism-based
Hepatitis B virus [5] = assay: Antiviral activity against lamivudine/telbivudine-resistant Hepatitis B virus harboring polymerase M552I mutant in human HepG2 cells assessed as inhibition of HBsAg secretion by ELISA; format: functional, organism-based
Rattus norvegicus [6] = assay: Volume of distribution at steady state in fasted Sprague-Dawley rat at 5 mg/kg, iv by LC/MS/MS analysis; format: ADME, organism-based; parameters: dose 5 mg/kg, route intravenous; conditions: in vivo
How it was run: (§3)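 Male Sprague-Dawley rats, 3 per treatment, carried jugular cannulae and were fasted 12 h with water. Compound was formulated at 2 mg/mL in 1:1 NMP:Solutol HS15 diluted with saline. Dosing was 5 mg/kg iv or 25 mg/kg oral gavage. Blood was drawn predose and at 5, 15, 30 min, 1, 3 and 6 h. Plasma was quantified by LC-MS/MS against an 8-point standard curve.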

Mus musculus [7] = assay: Toxicity in HBV infected transgenic 1.3.32 mouse assessed as elevation in serum alanine aminotransferase level at 7.9 to 25 mg/kg, po qd for 14 days; format: organism-based; parameters: dose 7.9-25 mg/kg, route oral; conditions: in vivo, 336 h; how it was run: as §2
Mus musculus [8] = assay: Acute toxicity in CL57BL/6 mouse assessed as reduction in neutrophils count at 25 mg/kg, iv administered as single dose after 24 hrs; format: organism-based; parameters: dose 25 mg/kg, route intravenous; conditions: in vivo
How it was run: (§4)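 Female C57BL/6 mice, four per group, randomised; single tail-vein bolus in NMP:Solutol HS15 (1:1) diluted with saline to 2 mg/mL, injected within 10 min of preparation; vehicle-only group. Close observation for the first hour; sacrifice and necropsy at 24 h. Whole-blood complete blood counts and serum chemistry, including total bilirubin and total protein, were measured.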

Mus musculus [9] = assay: Acute toxicity in CL57BL/6 mouse assessed as effect on basophils percent at 25 mg/kg, iv administered as single dose after 24 hrs; format: organism-based; parameters: dose 25 mg/kg, route intravenous; conditions: in vivo
How it was run: as §1, with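 “watched closely” for “watched”, “Whole blood” for “Serum”, “taken for complete blood counts” for “collected and run”, “haematology” for “chemistry and electrolyte”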

Mus musculus [10] = assay: Acute toxicity in CL57BL/6 mouse assessed as effect on serum total protein level at 25 mg/kg, iv administered as single dose after 24 hrs; format: organism-based; parameters: dose 25 mg/kg, route intravenous; conditions: in vivo; how it was run: as §4
Mus musculus [11] = assay: Toxicity in HBV infected transgenic 1.3.32 mouse assessed as change in serum glucose level at 7.9 to 25 mg/kg, po qd for 14 days; format: organism-based; parameters: dose 7.9-25 mg/kg, route oral; conditions: in vivo, 336 h; how it was run: as §2
Mus musculus [12] = assay: Toxicity in HBV infected transgenic 1.3.32 mouse assessed as behavioral changes at 7.9 to 25 mg/kg, po qd for 14 days; format: organism-based; parameters: dose 7.9-25 mg/kg, route oral; conditions: in vivo, 336 h; how it was run: as §2
Hepatitis B virus [13] = assay: Antiviral activity against adefovir-resistant Hepatitis B virus harboring polymerase N584T mutant in human HepG2 cells assessed as inhibition of HBsAg secretion by ELISA; format: functional, organism-based
Mus musculus [14] = assay: Acute toxicity in CL57BL/6 mouse assessed as effect on serum albumin level at 25 mg/kg, iv administered as single dose after 24 hrs; format: organism-based; parameters: dose 25 mg/kg, route intravenous; conditions: in vivo; how it was run: as §1
Rattus norvegicus [15] = assay: Cmax in fasted Sprague-Dawley rat plasma at 25 mg/kg, po after 6 hrs by LC/MS/MS analysis; format: ADME, organism-based; parameters: dose 25 mg/kg, route oral; conditions: in vivo
How it was run: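 Male rats, 3 per treatment, fitted with jugular vein cannulae two days before dosing and fasted 12 h (water allowed). Compound given by gavage at 25 mg/kg, formulated at 2 mg/mL in 1:1 NMP:Solutol HS15 diluted with saline. Blood taken predose and at 5, 15, 30 min, 1, 3 and 6 h. Plasma quantified by LC/MS against an 8-point standard curve; Cmax calculated by standard methods.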

Mus musculus [16] = assay: Toxicity in HBV infected transgenic 1.3.32 mouse assessed as change in blood urea nitrogen level at 7.9 to 25 mg/kg, po qd for 14 days; format: organism-based; parameters: dose 7.9-25 mg/kg, route oral; conditions: in vivo, 336 h; how it was run: as §2
Mus musculus [17] = assay: Toxicity in HBV infected transgenic 1.3.32 mouse assessed as elevation in serum Na+ level at 7.9 to 25 mg/kg, po qd for 14 days; format: organism-based; parameters: dose 7.9-25 mg/kg, route oral; conditions: in vivo, 336 h; how it was run: as §2
Mus musculus [18] = assay: Acute toxicity in CL57BL/6 mouse assessed as morbidity at 25 mg/kg, iv administered as single dose after 24 hrs; format: organism-based; parameters: dose 25 mg/kg, route intravenous; conditions: in vivo; how it was run: as §4
Mus musculus [19] = assay: Acute toxicity in CL57BL/6 mouse assessed as effect on hematocrit at 25 mg/kg, iv administered as single dose after 24 hrs; format: organism-based; parameters: dose 25 mg/kg, route intravenous; conditions: in vivo
How it was run: as §1, with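 “watched closely” for “watched”, “Whole blood” for “Serum”, “taken for complete blood counts” for “collected and run”, “haematology” for “chemistry and electrolyte”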

Mus musculus [20] = assay: Acute toxicity in CL57BL/6 mouse assessed as effect on mean platelet volume at 25 mg/kg, iv administered as single dose after 24 hrs; format: organism-based; parameters: dose 25 mg/kg, route intravenous; conditions: in vivo
How it was run: as §1, with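 “watched closely” for “watched”, “Whole blood” for “Serum”, “taken for complete blood counts” for “collected and run”, “haematology” for “chemistry and electrolyte”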

Mus musculus [21] = assay: Acute toxicity in CL57BL/6 mouse assessed as increase in lymphocytes count at 25 mg/kg, iv administered as single dose after 24 hrs; format: organism-based; parameters: dose 25 mg/kg, route intravenous; conditions: in vivo; how it was run: as §4
Mus musculus [22] = assay: Acute toxicity in CL57BL/6 mouse assessed as effect on serum alanine aminotransferase level at 25 mg/kg, iv administered as single dose after 24 hrs; format: organism-based; parameters: dose 25 mg/kg, route intravenous; conditions: in vivo; how it was run: as §1
Mus musculus [23] = assay: Toxicity in HBV infected transgenic 1.3.32 mouse assessed as change in serum albumin level at 7.9 to 25 mg/kg, po qd for 14 days; format: organism-based; parameters: dose 7.9-25 mg/kg, route oral; conditions: in vivo, 336 h; how it was run: as §2
Rattus norvegicus [24] = assay: Half life in fasted Sprague-Dawley rat plasma at 5 mg/kg, iv by LC/MS/MS analysis; format: ADME, organism-based; parameters: dose 5 mg/kg, route intravenous; conditions: in vivo; how it was run: as §3
Mus musculus [25] = assay: Toxicity in HBV infected transgenic 1.3.32 mouse assessed as change in serum Ca2+ level at 7.9 to 25 mg/kg, po qd for 14 days; format: organism-based; parameters: dose 7.9-25 mg/kg, route oral; conditions: in vivo, 336 h; how it was run: as §2
Mus musculus [26] = assay: Acute toxicity in CL57BL/6 mouse assessed as effect on mean corpuscular at 25 mg/kg, iv administered as single dose after 24 hrs; format: organism-based; parameters: dose 25 mg/kg, route intravenous; conditions: in vivo
How it was run: as §1, with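 “watched closely” for “watched”, “Whole blood” for “Serum”, “taken for complete blood counts” for “collected and run”, “haematology” for “chemistry and electrolyte”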

Mus musculus [27] = assay: Acute toxicity in CL57BL/6 mouse assessed as effect on serum amylase level at 25 mg/kg, iv administered as single dose after 24 hrs; format: organism-based; parameters: dose 25 mg/kg, route intravenous; conditions: in vivo; how it was run: as §1
Mus musculus [28] = assay: Toxicity in HBV infected transgenic 1.3.32 mouse assessed as change in serum K+ level at 7.9 to 25 mg/kg, po qd for 14 days; format: organism-based; parameters: dose 7.9-25 mg/kg, route oral; conditions: in vivo, 336 h; how it was run: as §2
Mus musculus [29] = assay: Acute toxicity in CL57BL/6 mouse assessed as effect on monocytes count at 25 mg/kg, iv administered as single dose after 24 hrs; format: organism-based; parameters: dose 25 mg/kg, route intravenous; conditions: in vivo
How it was run: as §1, with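 “watched closely” for “watched”, “Whole blood” for “Serum”, “taken for complete blood counts” for “collected and run”, “haematology” for “chemistry and electrolyte”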

Mus musculus [30] = assay: Acute toxicity in CL57BL/6 mouse assessed as effect on serum globulin level at 25 mg/kg, iv administered as single dose after 24 hrs; format: organism-based; parameters: dose 25 mg/kg, route intravenous; conditions: in vivo; how it was run: as §1
Mus musculus [31] = assay: Toxicity in HBV infected transgenic 1.3.32 mouse assessed as change in serum total protein level at 7.9 to 25 mg/kg, po qd for 14 days; format: organism-based; parameters: dose 7.9-25 mg/kg, route oral; conditions: in vivo, 336 h; how it was run: as §2

Fc1cccc(Cl)c1C1CC(c2ccc(Cl)cc2)Nc2ncnn21 (racemic)
2437 ng/mL: Cmax (Rattus norvegicus [15])
Non-toxic: Activity (Mus musculus [1]) | Activity (Mus musculus [2]) | Activity (Mus musculus [3]) | Activity (Mus musculus [9]) | Activity (Mus musculus [10]) | Activity (Mus musculus [11]) | Activity (Mus musculus [12]) | Activity (Mus musculus [14]) | Activity (Mus musculus [16]) | Activity (Mus musculus [18]) | Activity (Mus musculus [19]) | Activity (Mus musculus [20]) | Activity (Mus musculus [22]) | Activity (Mus musculus [23]) | Activity (Mus musculus [25]) | Activity (Mus musculus [26]) | Activity (Mus musculus [27]) | Activity (Mus musculus [28]) | Activity (Mus musculus [29]) | Activity (Mus musculus [30]) | Activity (Mus musculus [31])
9.1 µM: EC50 (Hepatitis B virus [5])
5.6 µM: EC50 (Hepatitis B virus [13])
Toxic: Activity (Mus musculus [7]) | Activity (Mus musculus [8]) | Activity (Mus musculus [17]) | Activity (Mus musculus [21])
8.4 µM: EC50 (Hepatitis B virus [4])
1.6 L/kg: Vdss (Rattus norvegicus [6])
2.17 h: t1/2 (Rattus norvegicus [24])
